We go through 31 molecules from ChEMBL document CHEMBL1799953, “Backbone cyclic peptide inhibitors of protein kinase B (PKB/Akt)” (J Med Chem, 2011).

Molecules are shown by their SMILES. Activity calls are given as the source filed them. No cut-off for these calls is given here. *1 amine or outer side, *2 acyl side, *3 side chain or, on linkers, in order; H or OH if unused. Where a SMILES comes first, the peptide text is derived from it. Bridges are numbered along the chain shown (N, C = ends). [ ]: non-standard residue; d: D form. N(6-aminohexyl)Gly = O=C(CN(CCCCCCN[*:3])[*:1])[*:2]; NGly(3-aminopropyl) = O=C(CN(CCCN[*:3])[*:1])[*:2]; N(2-Aminoethyl)Gly = O=C(CN(CCN[*:3])[*:1])[*:2]; Gly(N-(CH2)6NH2) = NCCCCCCNCC(=O)O; Gly(N-2-aminoethyl) = NCCNCC(=O)O; Cha = N[C@@H](CC1CCCCC1)C(=O)O; Gly(N(CH2)3NH2) = NCCCNCC(=O)O; hLeu = CC(C)CC[C@H](N)C(=O)O; Nle = CCCC[C@H](N)C(=O)O; Nva = CCC[C@H](N)C(=O)O; Dap = NC[C@H](N)C(=O)O; CO = O=C([*:1])[*:2]; Nlys = NCCCCNCC(=O)O

RAC-alpha serine/threonine-protein kinase, sequence (P31749 whole entry): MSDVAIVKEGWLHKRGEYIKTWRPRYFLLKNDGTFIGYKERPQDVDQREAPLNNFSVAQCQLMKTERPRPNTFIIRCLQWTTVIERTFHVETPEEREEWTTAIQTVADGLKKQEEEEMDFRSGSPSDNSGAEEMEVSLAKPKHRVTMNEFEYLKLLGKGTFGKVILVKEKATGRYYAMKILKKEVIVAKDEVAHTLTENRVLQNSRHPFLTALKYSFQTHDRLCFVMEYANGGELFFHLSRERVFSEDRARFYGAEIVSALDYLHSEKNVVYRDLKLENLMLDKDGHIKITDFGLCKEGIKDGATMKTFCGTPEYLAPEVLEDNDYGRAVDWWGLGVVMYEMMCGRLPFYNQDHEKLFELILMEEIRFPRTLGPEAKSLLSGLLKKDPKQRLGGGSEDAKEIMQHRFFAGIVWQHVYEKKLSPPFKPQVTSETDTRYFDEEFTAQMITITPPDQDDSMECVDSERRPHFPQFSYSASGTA

This experiment deals with RAC-alpha serine/threonine-protein kinase (Homo sapiens, UniProt P31749). In words: Inhibition of Akt using RPRTSSF peptide and [gamma32]ATP at 5 uM by cell-free radioactive assay relative to control. Summed up:
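Cell-free 32P kinase assay: HisΔPHPKBEEEFlag (0.005 units, one-step Ni-NTA partial purification), 50 mM Hepes pH 7.4, 0.1 mM EGTA, 0.1% 2-mercaptoethanol, 10 mM magnesium acetate, 3 μM RPRTSSF substrate, 10 μM [γ32P]ATP (1 μCi/well). Inhibitor at 5 μM. Activity loss expressed as percent of uninhibited reaction.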
Consider `CCC[C@H](NC(=O)[C@H](CCCNC(=N)N)NC(=O)[C@@H](C)NC(=O)[C@@H](N)CCCNC(=N)N)C(=O)N[C@@H](Cc1ccc(O)cc1)C(=O)N[C@@H](CN)C(=O)N[C@@H](CCC(C)C)C(N)=O`, for which the inhibition result was “inactive”.

Consider `CCC[C@H](NC(=O)[C@H](CCCNC(=N)N)NC(=O)[C@@H](CC(=O)O)NC(=O)[C@@H](N)CCCNC(=N)N)C(=O)N[C@@H](Cc1ccc(O)cc1)C(=O)N[C@@H](CN)C(=O)N[C@@H](CCC(C)C)C(N)=O`, for which the inhibition entry is “inactive”.

As for `CCC[C@H](NC(=O)[C@H](CCCNC(=N)N)NC(=O)[C@@H](CCCCN)NC(=O)[C@@H](N)CCCNC(=N)N)C(=O)N[C@@H](Cc1ccc(O)cc1)C(=O)N[C@@H](CN)C(=O)N[C@@H](CCC(C)C)C(N)=O`, the inhibition stood at 27%.

Regarding `CCC[C@H](NC(=O)[C@H](CCCNC(=N)N)NC(=O)[C@@H](CN)NC(=O)[C@@H](N)CCCNC(=N)N)C(=O)N[C@@H](Cc1ccc(O)cc1)C(=O)N[C@@H](CN)C(=O)N[C@@H](CCC(C)C)C(N)=O`, the inhibition was 32%.

In the case of `CCC[C@H](NC(=O)[C@H](CCCNC(=N)N)NC(=O)[C@@H](Cc1ccc(O)cc1)NC(=O)[C@@H](N)CCCNC(=N)N)C(=O)N[C@@H](Cc1ccc(O)cc1)C(=O)N[C@@H](CN)C(=O)N[C@@H](CCC(C)C)C(N)=O`, the inhibition entry was “inactive”.

For the molecule `CCC[C@H](NC(=O)[C@H](CCCNC(=N)N)NC(=O)[C@@H](Cc1ccccc1)NC(=O)[C@@H](N)CCCNC(=N)N)C(=O)N[C@@H](Cc1ccc(O)cc1)C(=O)N[C@@H](CN)C(=O)N[C@@H](CCC(C)C)C(N)=O`, the inhibition result was “inactive”.

Consider `CCC[C@H](NC(=O)[C@H](CCCNC(=N)N)NC(=O)[C@H](C)NC(=O)[C@@H](N)CCCNC(=N)N)C(=O)N[C@@H](Cc1ccc(O)cc1)C(=O)N[C@@H](CN)C(=O)N[C@@H](CCC(C)C)C(N)=O`, for which the inhibition worked out at 81%.

`CCC[C@H](NC(=O)[C@H](CCCNC(=N)N)NC(=O)[C@H](CC(=O)O)NC(=O)[C@@H](N)CCCNC(=N)N)C(=O)N[C@@H](Cc1ccc(O)cc1)C(=O)N[C@@H](CN)C(=O)N[C@@H](CCC(C)C)C(N)=O`: the inhibition is 68%.

For the molecule `CCC[C@H](NC(=O)[C@H](CCCNC(=N)N)NC(=O)[C@H](CCCCN)NC(=O)[C@@H](N)CCCNC(=N)N)C(=O)N[C@@H](Cc1ccc(O)cc1)C(=O)N[C@@H](CN)C(=O)N[C@@H](CCC(C)C)C(N)=O`, the inhibition amounted to 92%.

For the molecule `CCC[C@H](NC(=O)[C@H](CCCNC(=N)N)NC(=O)[C@H](CN)NC(=O)[C@@H](N)CCCNC(=N)N)C(=O)N[C@@H](Cc1ccc(O)cc1)C(=O)N[C@@H](CN)C(=O)N[C@@H](CCC(C)C)C(N)=O`, the inhibition is 94%.

Regarding `CCC[C@H](NC(=O)[C@H](CCCNC(=N)N)NC(=O)[C@H](Cc1ccc(O)cc1)NC(=O)[C@@H](N)CCCNC(=N)N)C(=O)N[C@@H](Cc1ccc(O)cc1)C(=O)N[C@@H](CN)C(=O)N[C@@H](CCC(C)C)C(N)=O`, the inhibition is 74%.

For the molecule `CCC[C@H](NC(=O)[C@H](CCCNC(=N)N)NC(=O)[C@H](Cc1ccccc1)NC(=O)[C@@H](N)CCCNC(=N)N)C(=O)N[C@@H](Cc1ccc(O)cc1)C(=O)N[C@@H](CN)C(=O)N[C@@H](CCC(C)C)C(N)=O`, the inhibition was found to be 60%.

On to `CCC[C@H](NC(=O)[C@H](CCCNC(=N)N)NC(=O)[C@H]1CCCN1C(=O)[C@@H](N)CCCNC(=N)N)C(=O)N[C@@H](Cc1ccc(O)cc1)C(=O)N[C@@H](CN)C(=O)N[C@@H](CCC(C)C)C(N)=O`, for which the inhibition result was “inactive”.

For the molecule `CCC[C@H](NC(=O)[C@H](CCCNC(=N)N)NC(=O)[C@H](CC1CCCCC1)NC(=O)[C@@H](N)CCCNC(=N)N)C(=O)N[C@@H](Cc1ccc(O)cc1)C(=O)N[C@@H](CN)C(=O)N[C@@H](CCC(C)C)C(N)=O` (H-R[Cha]R[Nva]Y[Dap][hLeu]-NH2), the inhibition is 85%.

Consider `CCC[C@@H]1NC(=O)[C@H](CCCNC(=N)N)NC(=O)CN(C(=O)[C@@H](N)CCCNC(=N)N)CCNC(=O)NCCN(CC(N)=O)C(=O)[C@H](CCC(C)C)NC(=O)[C@H](CN)NC(=O)[C@H](Cc2ccc(O)cc2)NC1=O` (H-R[N(2-Aminoethyl)Gly]R[Nva]Y[Dap][hLeu][N(2-Aminoethyl)Gly]-NH2; linker 2-8 via CO), for which the inhibition came to 30%.

On to `CCC[C@@H]1NC(=O)[C@H](CCCNC(=N)N)NC(=O)CN(C(=O)[C@@H](N)CCCNC(=N)N)CCNC(=O)NCCCCN(CC(N)=O)C(=O)[C@H](CCC(C)C)NC(=O)[C@H](CN)NC(=O)[C@H](Cc2ccc(O)cc2)NC1=O` (H-R[N(2-Aminoethyl)Gly]R[Nva]Y[Dap][hLeu][Nlys]-NH2; linker 2-8 via CO), for which the inhibition was determined as 98%.

As for `CCC[C@@H]1NC(=O)[C@H](CCCNC(=N)N)NC(=O)CN(C(=O)[C@@H](N)CCCNC(=N)N)CCCCCCNC(=O)NCCN(CC(N)=O)C(=O)[C@H](CCC(C)C)NC(=O)[C@H](CN)NC(=O)[C@H](Cc2ccc(O)cc2)NC1=O` (H-R[N(6-aminohexyl)Gly]R[Nva]Y[Dap][hLeu][N(2-Aminoethyl)Gly]-NH2; linker 2-8 via CO), the inhibition worked out at 68%.

In the case of `CCC[C@@H]1NC(=O)[C@H](CCCNC(=N)N)NC(=O)CN(C(=O)[C@@H](N)CCCNC(=N)N)CCCCCCNC(=O)NCCCCCCN(CC(N)=O)C(=O)[C@H](CCC(C)C)NC(=O)[C@H](CN)NC(=O)[C@H](Cc2ccc(O)cc2)NC1=O` (H-R[N(6-aminohexyl)Gly]R[Nva]Y[Dap][hLeu][N(6-aminohexyl)Gly]-NH2; linker 2-8 via CO), the inhibition was 39%.

As to `CCC[C@@H]1NC(=O)[C@H](CCCNC(=N)N)NC(=O)CN(C(=O)[C@@H](N)CCCNC(=N)N)CCCCCCNC(=O)NCCCCN(CC(N)=O)C(=O)[C@H](CCC(C)C)NC(=O)[C@H](CN)NC(=O)[C@H](Cc2ccc(O)cc2)NC1=O` (H-R[N(6-aminohexyl)Gly]R[Nva]Y[Dap][hLeu][Nlys]-NH2; linker 2-8 via CO), the inhibition amounted to 100%.

For `CCC[C@@H]1NC(=O)[C@H](CCCNC(=N)N)NC(=O)CN(C(=O)[C@@H](N)CCCNC(=N)N)CCCNC(=O)NCCN(CC(N)=O)C(=O)[C@H](CCC(C)C)NC(=O)[C@H](CN)NC(=O)[C@H](Cc2ccc(O)cc2)NC1=O` (H-R[NGly(3-aminopropyl)]R[Nva]Y[Dap][hLeu][N(2-Aminoethyl)Gly]-NH2; linker 2-8 via CO), the inhibition came out at 54%.

With `CCC[C@@H]1NC(=O)[C@H](CCCNC(=N)N)NC(=O)CN(C(=O)[C@@H](N)CCCNC(=N)N)CCCNC(=O)NCCCN(CC(N)=O)C(=O)[C@H](CCC(C)C)NC(=O)[C@H](CN)NC(=O)[C@H](Cc2ccc(O)cc2)NC1=O` (H-R[NGly(3-aminopropyl)]R[Nva]Y[Dap][hLeu][NGly(3-aminopropyl)]-NH2; linker 2-8 via CO), the inhibition was found to be 98%.

In the case of `CCC[C@@H]1NC(=O)[C@H](CCCNC(=N)N)NC(=O)CN(C(=O)[C@@H](N)CCCNC(=N)N)CCCNC(=O)NCCCCN(CC(N)=O)C(=O)[C@H](CCC(C)C)NC(=O)[C@H](CN)NC(=O)[C@H](Cc2ccc(O)cc2)NC1=O` (H-R[NGly(3-aminopropyl)]R[Nva]Y[Dap][hLeu][Nlys]-NH2; linker 2-8 via CO), the inhibition was determined as 92%.

As for `CCCC[C@H](NC(=O)[C@@H](N)CCCNC(=N)N)C(=O)N[C@@H](CCCNC(=N)N)C(=O)N[C@@H](CCC)C(=O)N[C@@H](Cc1ccc(O)cc1)C(=O)N[C@@H](CN)C(=O)N[C@@H](CCC(C)C)C(N)=O` (H-R[Nle]R[Nva]Y[Dap][hLeu]-NH2), the inhibition was 82%.

Regarding `CCC[C@@H]1NC(=O)[C@H](CCCNC(=N)N)NC(=O)CN(C(=O)[C@@H](N)CCCNC(=N)N)CCCCNC(=O)NCCN(CC(N)=O)C(=O)[C@H](CCC(C)C)NC(=O)[C@H](CN)NC(=O)[C@H](Cc2ccc(O)cc2)NC1=O` (H-R[Nlys]R[Nva]Y[Dap][hLeu][N(2-Aminoethyl)Gly]-NH2; linker 2-8 via CO), the inhibition was determined as 84%.

Regarding `CCC[C@@H]1NC(=O)[C@H](CCCNC(=N)N)NC(=O)CN(C(=O)[C@@H](N)CCCNC(=N)N)CCCCNC(=O)NCCCCCCN(CC(N)=O)C(=O)[C@H](CCC(C)C)NC(=O)[C@H](CN)NC(=O)[C@H](Cc2ccc(O)cc2)NC1=O` (H-R[Nlys]R[Nva]Y[Dap][hLeu][N(6-aminohexyl)Gly]-NH2; linker 2-8 via CO), the inhibition came to 94%.

`CCC[C@@H]1NC(=O)[C@H](CCCNC(=N)N)NC(=O)CN(C(=O)[C@@H](N)CCCNC(=N)N)CCCCNC(=O)NCCCN(CC(N)=O)C(=O)[C@H](CCC(C)C)NC(=O)[C@H](CN)NC(=O)[C@H](Cc2ccc(O)cc2)NC1=O` (H-R[Nlys]R[Nva]Y[Dap][hLeu][NGly(3-aminopropyl)]-NH2; linker 2-8 via CO): the inhibition was found to be 54%.

Take `CCC[C@H](NC(=O)[C@H](CCCNC(=N)N)NC(=O)[C@H](CCC)NC(=O)[C@@H](N)CCCNC(=N)N)C(=O)N[C@@H](Cc1ccc(O)cc1)C(=O)N[C@@H](CN)C(=O)N[C@@H](CCC(C)C)C(N)=O` (H-R[Nva]R[Nva]Y[Dap][hLeu]-NH2): the inhibition was determined as 80%.

In the case of `CCC[C@H](NC(=O)[C@H](CCCNC(=N)N)NC(=O)CNCCCN)C(=O)N[C@@H](Cc1ccc(O)cc1)C(=O)N[C@@H](CN)C(=O)N[C@@H](CCC(C)C)C(=O)N(CCN)CC(N)=O` (H-[Gly(N(CH2)3NH2)]R[Nva]Y[Dap][hLeu][Gly(N-2-aminoethyl)]-NH2), the inhibition is 63%.

Consider `CCC[C@H](NC(=O)[C@H](CCCNC(=N)N)NC(=O)CNCCN)C(=O)N[C@@H](Cc1ccc(O)cc1)C(=O)N[C@@H](CN)C(=O)N[C@@H](CCC(C)C)C(=O)N(CCN)CC(N)=O` (H-[Gly(N-2-aminoethyl)]R[Nva]Y[Dap][hLeu][Gly(N-2-aminoethyl)]-NH2), for which the inhibition worked out at 67%.

On to `CCC[C@H](NC(=O)[C@H](CCCNC(=N)N)NC(=O)CNCCCCCCN)C(=O)N[C@@H](Cc1ccc(O)cc1)C(=O)N[C@@H](CN)C(=O)N[C@@H](CCC(C)C)C(=O)N(CCN)CC(N)=O` (H-[Gly(N-(CH2)6NH2)]R[Nva]Y[Dap][hLeu][Gly(N-2-aminoethyl)]-NH2), for which the inhibition was determined as 64%.

On to `CCC[C@H](NC(=O)[C@H](CCCNC(=N)N)NC(=O)CNCCCCN)C(=O)N[C@@H](Cc1ccc(O)cc1)C(=O)N[C@@H](CN)C(=O)N[C@@H](CCC(C)C)C(=O)N(CCN)CC(N)=O` (H-[Nlys]R[Nva]Y[Dap][hLeu][Gly(N-2-aminoethyl)]-NH2), for which the inhibition is 66%.

What is called inhibition is the percentage by which the read-out fell short of the control.
